Measurements reported in publication PMC6071920 (MedChemComm, 2016).
Where “and” joins values, the source holds several entries; their conditions need not be identical. Equal values may be shown once. Read-outs that look alike come from different tables or passages of the source. Each block holds one compound with its values, some of them ahead of it.

Experiments:
[1] = target: TSPO; settings: read-out: Ki for the TSPO; cited from earlier work
[2] = test system: TSPO A147T; format: binding, human; settings: fold discrimination (loss of affinity at TSPO A147T versus TSPO WT)
[3] = test system: TSPO WT over-expressing 293T cells; assay: Proliferation; format: cell-based, human; settings: 48 h, BrdU ELISA
Procedure, shortened: (§1)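 Clonally selected 293T cells, lentivirally transduced with human TSPO WT or A147T, puromycin-selected, grown in DMEM with 10% FBS, 100 U ml−1 penicillin/streptomycin and 2 mM glutamine. BrdU labelled at 37 °C for 4 h, then detected by BrdU ELISA. Stopped with 1 M sulfuric acid and read at 450 nm. Normalised to vehicle controls; one-way ANOVA with Dunnett's test.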

[4] = test system: TSPO A147T over-expressing 293T cells; assay: Proliferation; format: cell-based, human; settings: 48 h, BrdU ELISA
Procedure, shortened: as §1

[5] = target: TSPO A147T (Homo sapiens, UniProt P30536); format: binding
Chain of TSPO A147T (Homo sapiens, UniProt P30536) (P30536 whole entry, stated change not applied): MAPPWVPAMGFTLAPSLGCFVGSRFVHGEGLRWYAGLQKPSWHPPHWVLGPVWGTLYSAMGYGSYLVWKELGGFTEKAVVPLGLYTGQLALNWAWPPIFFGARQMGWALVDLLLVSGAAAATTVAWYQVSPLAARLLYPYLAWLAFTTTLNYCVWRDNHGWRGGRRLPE

[6] = target: TSPO WT (Homo sapiens, UniProt P30536, T147A); format: binding; settings: 3b versus 3a; 4b versus 4a
Chain of TSPO WT (P30536 whole entry T147A): as the sequence (P30536 whole entry, stated change not applied) above, with T147A counted along it

[7] = test system: TSPO; settings: cited from earlier work; for Fold reduction of affinity in LABs compared to HABs: brain tissue or lymphocytes
[8] = target: rat TSPO; settings: read-out: Affinity commonly reported at the rat TSPO; cited from earlier work
[9] = cited from earlier work

SMILES: NC(=O)c1nc(-c2ccccc2)c2ccccc2n1 [4-phenyl quinazoline-2-carboxamide]
- Ki [1]: 0.5 nM

SMILES: CCN(CC)C(=O)Cn1c2ccccc2c2ccccc21 [Compound 3a, 2-(9H-Carbazol-9-yl)-N,N-diethylacetamide]
- TSPO A147T Ki/TSPO WT Ki [2]: 6

- Fold reduction in TSPO A147T affinity compared to 3a ([5]; 3b versus 3a): 2.6 ×
- Fold lower affinity at TSPO WT than the N,N-diethylamide analogue [6]: 3 ×
SMILES: CCN(Cc1ccccc1)C(=O)Cn1c2ccccc2c2ccccc21 [Compound 3b, N-Benzyl-2-(9H-carbazol-9-yl)-N-ethylacetamide]
- Effect on proliferation at 100 μM, TSPO WT cells [3]: did not significantly affect proliferation
- Effect on proliferation at 100 μM, TSPO A147T cells [4]: did not significantly affect proliferation

SMILES: CCN(CC)C(=O)Cn1c2ccccc2c2cc(Br)ccc21 [Compound 4a, 2-(3-Bromo-9H-carbazole-9-yl)-N,N-diethylacetamide]
- TSPO A147T Ki/TSPO WT Ki [2]: 5

SMILES: CCN(CC)C(=O)Cn1c2ccccc2c2cc(-c3ccccc3)ccc21 [Compound 5a, N,N-Diethyl-2-(3-phenyl-9H-carbazole-9-yl)acetamide]
- TSPO A147T Ki/TSPO WT Ki [2]: 5- to 6

- Fold improved (higher) affinity at TSPO A147T than the comparator analogue ([5]; 4b versus 4a, 5c versus 3a): 2 ×
SMILES: CCN(CC)C(=O)Cn1c2ccccc2c2cc(-c3ccc(OC)cc3)ccc21 [Compound 5c, N,N-Diethyl-2-(3-(4-methoxyphenyl)-9H-carbazole-9-yl)acetamide]

SMILES: CCN(CC)C(=O)Cc1c(-c2ccc(OC)cc2)nn2c(C)cc(C)nc12 [DPA-713]
- Effect on proliferation at 100 μM, TSPO WT cells [3]: did not significantly affect proliferation
- Effect on proliferation at 100 μM, TSPO A147T cells [4]: did not significantly affect proliferation

SMILES: COc1ccccc1CN(C(C)=O)c1cnccc1Oc1ccccc1 [PBR-28]
- Fold reduction of affinity in LABs compared to HABs [7]: 55 fold

SMILES: CCC(C)N(C)C(=O)c1cc2ccccc2c(-c2ccccc2Cl)n1 (centres unmarked) [PK 11195]
- Ki [8]: 0.7 to 18 nM
- In vivo bioavailability [9]: poor in vivo bioavailability

SMILES: CCN(Cc1ccccc1)C(=O)Cn1c(=O)n(C)c2cnc(-c3ccccc3)nc21 [XBD-173]
- Fold reduction of affinity in LABs compared to HABs [7]: 13 fold
- Ki ([7]; read-out: Affinity at LABs, LAB brain tissue): 30.3 nM
- TSPO A147T Ki/TSPO WT Ki [2]: 5 and 5- to 6
